These results are taken from article PMC8301548 (Clinical and Translational Science, 2021).

What is called Cmax is the peak of the concentration-time curve. Usually Tmax stands for the time from dosing to the highest level. One may read the Vd/F as the volume of distribution divided by bioavailability. One may read the AUC(0-t) as exposure summed from dosing to a finite time, without extrapolation to infinity.

In brackets after ≈: the same amount, converted by molar mass. Like-named read-outs stand apart in the source and are kept apart here.

A short description of data set [1]: Tolerability in the clinical study. The class given is in vivo, human. Particulars: 19 healthy volunteers who completed the study; 300 mg oral allopurinol. Summed up: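 Healthy adults aged 18–50 were screened by medical-history questionnaire. Exclusions were HLA‑B*58:01 carriers, interacting medications, liver enzymes or creatinine >1.5× normal range, and abnormal platelet or white-cell counts. […] In one protocol they continued 300 mg once daily, with a final dose on day 6. In the other they received a single dose only.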

The format of data set [2] is in vivo. To be noted: human, serum, po, 300 mg, 300 mg single oral dose of allopurinol; for Cmax / Vd/F / AUC(0-t): mean ± SE; for Tmax: median (range); for Vd/F: V/F (apparent volume of distribution).
The subject of data set [3] is serum uric acid (SUA). To be noted: cited from earlier work.
The subject of another data set is BCRP. Particulars: cited from earlier work.
The subject of data set [4] is serum uric acid (SUA). The class given is in vivo, human.
Data set [5] is described as follows: Population PK model of oxypurinol. The class given is in vivo, human. Particulars: for Kfm (formation rate constant): final PK model.

`Oc1ncnc2[nH]ncc12` [Allopurinol, allopurinol]: the tolerability result in data set [1] is “well‐tolerated”. The Cmax was 1370 ± 130 ng/mL in data set [2] (genotype (0) CC, n=9); 1930 ± 617 ng/mL in data set [2] (genotype (1) CA, n=7); 1550 ± 453 ng/mL in data set [2] (genotype (2) AA, n=3). The Tmax came out at 1.5 h in data set [2] (genotype (0) CC), 1 h in data set [2] (genotype (1) CA) and 2 h in data set [2] (genotype (2) AA). Besides, the Vd/F in data set [2] (genotype (0) CC) worked out at 149 ± 17 L; in data set [2] (genotype (1) CA) it was 160 ± 22.3 L; in data set [2] (genotype (2) AA), 148 ± 40.9 L. Besides, the “patients reaching an acceptable treatment end point” value in the data set on serum uric acid (SUA) [3] is reported as 21%. Besides, the BCRP substrate entry with BCRP is recorded as “substrates of BCRP”.

On to `O=c1[nH]c(=O)c2c[nH]nc2[nH]1` [Oxypurinol, oxypurinol], for which the EC50 in the data set with serum uric acid (SUA) [4] (Homo sapiens, read-out: C50 (concentration needed to achieve 50% effect)) was determined as 2.59 µg/mL (≈ 17 µM). Besides, the “Emax (maximum effect)” value with serum uric acid (SUA) [4] (final PK/PD model, effect on SUA, RSE not given) is given as 1. Besides, in data set [5] (V/Fm=θV/Fm×(1+θgender), estimate (%RSE) [95% CI]), the “θgender(female), covariate effect on V/Fm” value is “θgender(female) = −0.248 (35.7) [−0.395, −0.067]”. In addition, the “Kfm (formation rate constant)” value was 0.771 h⁻¹ in data set [5] (BSV in parentheses in the text) and 0.771 (17.8) [0.535, 1.06] 1/h in data set [5] (estimate (%RSE) [95% CI]). Also, the “lower V/Fm in women compared with men” value in data set [5] (final PK/PD model, gender covariate) was found to be 24.8%. Further, the Vd/F in data set [5] (male, human, plasma, oral, 300 mg) stood at 57 L; in data set [2] (genotype (0) CC) it was 49.9 ± 4.53 L; in data set [2] (genotype (1) CA) it was 61.9 ± 9.58 L; in data set [2] (genotype (2) AA), 56.6 ± 11.6 L. Further, the AUC(0-t) was 93900 ± 8070 ng·h/mL in data set [2] (AUC0–24, genotype (0) CC); 93400 ± 9990 ng·h/mL in data set [2] (AUC0–24, genotype (1) CA); 105000 ± 20600 ng·h/mL in data set [2] (AUC0–24, genotype (2) AA). The Cmax amounted to 5930 ± 409 ng/mL in data set [2] (genotype (0) CC, n=9); 6440 ± 592 ng/mL in data set [2] (genotype (1) CA, n=7); 6380 ± 1350 ng/mL in data set [2] (genotype (2) AA, n=3). Also, the Tmax is 4 h in data set [2] (genotype (0) CC), 4 h in data set [2] (genotype (1) CA) and 6 h in data set [2] (genotype (2) AA). In addition, the BCRP substrate result with BCRP is “substrates of BCRP”.
